Published values gathered from unrelated publications.
Target: Serine/threonine-protein kinase Nek9 (NEK9, Homo sapiens, UniProt Q8TD19)
Sequence (Q8TD19 1-979, as in one of the studies): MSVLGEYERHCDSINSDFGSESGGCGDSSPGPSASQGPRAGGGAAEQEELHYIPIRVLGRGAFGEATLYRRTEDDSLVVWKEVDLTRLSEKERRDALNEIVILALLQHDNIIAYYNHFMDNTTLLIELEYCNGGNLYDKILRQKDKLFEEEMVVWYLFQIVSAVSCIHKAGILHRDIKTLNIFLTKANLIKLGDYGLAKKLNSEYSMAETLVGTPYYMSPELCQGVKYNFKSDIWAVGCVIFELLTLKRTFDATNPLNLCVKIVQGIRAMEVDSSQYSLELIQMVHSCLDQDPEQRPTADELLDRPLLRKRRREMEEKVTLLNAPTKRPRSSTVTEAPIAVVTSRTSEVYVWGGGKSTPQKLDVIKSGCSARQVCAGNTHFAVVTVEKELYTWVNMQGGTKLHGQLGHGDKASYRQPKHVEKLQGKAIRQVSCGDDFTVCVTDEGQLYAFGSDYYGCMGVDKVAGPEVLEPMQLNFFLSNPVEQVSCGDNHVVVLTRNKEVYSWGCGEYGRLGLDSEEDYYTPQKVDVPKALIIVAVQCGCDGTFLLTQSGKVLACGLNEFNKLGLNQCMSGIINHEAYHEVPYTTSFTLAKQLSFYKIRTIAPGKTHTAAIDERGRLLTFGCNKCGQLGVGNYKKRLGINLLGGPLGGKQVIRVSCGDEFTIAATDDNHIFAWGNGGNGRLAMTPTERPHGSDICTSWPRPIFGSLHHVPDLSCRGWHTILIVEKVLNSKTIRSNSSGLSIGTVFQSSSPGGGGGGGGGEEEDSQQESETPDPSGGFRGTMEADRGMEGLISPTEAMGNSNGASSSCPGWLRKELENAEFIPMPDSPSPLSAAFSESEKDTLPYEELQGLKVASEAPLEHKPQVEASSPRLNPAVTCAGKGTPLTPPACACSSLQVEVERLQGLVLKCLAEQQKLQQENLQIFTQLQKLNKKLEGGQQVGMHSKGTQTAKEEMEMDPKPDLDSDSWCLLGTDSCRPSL

SMILES | test | system | conditions | endpoint | result
CCN1CCN(Cc2ccc(NC(=O)c3ccc(C)c(Oc4ccnc5[nH]ccc45)c3)cc2C(F)(F)F)CC1 | target engagement in cells, inhibitor, chemoproteomics | Huh-7 | 10 µM | inhibition | -10.9%
COc1ncccc1-c1cnn2ccc(N3CCN(C(=O)OC(C)C)CC3)nc12 | binding, competition with immobilised ligand |  | 1 µM | remaining binding | 100%
O=c1[nH]c2ccccc2n1C1CCN(Cc2ccc(-c3[nH]c4cc5ncnc5cc4nc3-c3ccccc3)cc2)CC1 | cell-free assay |  | 0.5 µM | remaining signal | 99.2%
Cn1cc(-c2cccc(N3CCc4c(sc5c4CC(C)(C)C5)C3=O)c2CO)cc(Nc2ccncn2)c1=O | enzyme activity, inhibitor |  | 1 µM | inhibition | -1%
Nc1ncc(-c2nc(N3CCOCC3)nc(N3CCOCC3)n2)c(C(F)F)n1 | binding, competition with immobilised ligand |  | 10 µM | remaining binding | 92%
Cn1cc(-c2cc(F)cc(N3CCn4c(cc5c4CCCC5)C3=O)c2CO)cc(Nc2ccc(N3CCN(C4COC4)CC3)cn2)c1=O | enzyme activity, inhibitor |  | 0.1 µM | inhibition | 6%
Cn1cncc1[C@](O)(COc1ccc(C#N)cc1-c1ccc(OC(F)(F)F)cc1)c1ccc(C#N)cc1 | cell-free assay, competition with immobilised ligand |  | 1 µM | remaining binding | 72%
CC(C)(C)c1cc(C=C(C#N)C#N)cc(Br)c1O | enzyme activity, inhibitor |  | 0.5 µM | remaining activity | 103%
